Experimental data: ChEMBL document CHEMBL4765315, “Discovery of IAP-recruiting BCL-X PROTACs as potent degraders across multiple cancer cell lines” (Eur J Med Chem, 2020)
Active and inactive are the calls of the source. The calls are words filed in the database; no cut-off is given here.

Tests used:
[1] = Antiproliferative activity against human MyLa1929 cells assessed as cell viability measured after 72 hrs by MTS assay; format: functional, cell-based
Outline: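 MTS tetrazolium read-out of viability after 72 h continuous exposure. MyLa 1929 seeded at 1×10^5 cells per well; EC50/IC50 fitted from concentration–response curves. For MyLa 1929, values are means of at least two independent experiments.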

[2] = tested on: Bcl-2-like protein 1/E3 ubiquitin-protein ligase XIAP (Homo sapiens); assay: Protac activity at BCL-XL/XIAP E3 ligase in human MyLa1929 cells assessed as degradation of BCL-XL by measuring remaining protein at 500 nM measured after 16 hrs by Western blot analysis (reference value: 100%)
MOLT-4 = assay: Antiproliferative activity against human MOLT-4 cells assessed as cell viability measured after 72 hrs by MTS assay; format: functional, cell-based
Platelet = assay: Cytotoxicity against human platelet assessed as cell viability measured after 48 hrs by MTS assay
[3] = Selectivity ratio of IC50 for human platelets to IC50 for human MyLa1929 cells
Outline: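 Platelets were isolated from platelet-rich plasma in acid citrate buffer with PGE1 (1 µM) and apyrase (0.2 units/mL) at final concentration. They were adjusted to 2 × 10^8/mL in HEPES Tyrode's buffer with 10% FBS, PGE1 and apyrase, then treated for 48 h and read by MTS. MyLa 1929 cells (1×10^5 per well) were treated for 72 h and read by MTS, with IC50 from at least two independent experiments. The ratio is platelet IC50 over MyLa 1929 IC50.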

WI-38 = assay: Cytotoxicity against human WI-38 cells assessed as cell viability measured after 72 hrs by MTS assay; format: cell-based; conditions: WI-38, 72 h
[4] = target: Protein cereblon/Bcl-2-like protein 1 (Homo sapiens) (UniProt Q07817+Q96SW2); assay: Protac activity at BCL-XL/CRBN in human MyLa1929 cells assessed as degradation of BCL-XL at 0.01 to 3 uM measured after 16 hrs by western blot analysis; format: cell-based; conditions: dose 0.01-3 µM
Outline: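 MyLa 1929 cells treated 16 h with compound (single 500 nM or concentration series), then harvested for immunoblot. Membranes blocked in 5% milk/TBS-Tween, primary antibody overnight at 4 °C, HRP secondary, ECL detection. BCL-XL band normalized to β-actin by densitometry; reported as % protein remaining versus vehicle.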

[5] = Homo sapiens, MyLa1929, 72 h, read-out: IC50

Protein cereblon/Bcl-2-like protein 1 (Homo sapiens), sequence (Q07817 whole entry, looked up): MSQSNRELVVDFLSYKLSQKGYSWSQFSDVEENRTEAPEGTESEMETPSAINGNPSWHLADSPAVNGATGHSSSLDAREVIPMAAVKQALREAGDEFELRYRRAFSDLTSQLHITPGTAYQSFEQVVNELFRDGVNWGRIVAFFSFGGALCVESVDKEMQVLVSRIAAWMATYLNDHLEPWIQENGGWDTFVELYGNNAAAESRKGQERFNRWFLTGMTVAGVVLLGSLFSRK
Protein cereblon/Bcl-2-like protein 1 (Homo sapiens), sequence (Q96SW2 whole entry, looked up): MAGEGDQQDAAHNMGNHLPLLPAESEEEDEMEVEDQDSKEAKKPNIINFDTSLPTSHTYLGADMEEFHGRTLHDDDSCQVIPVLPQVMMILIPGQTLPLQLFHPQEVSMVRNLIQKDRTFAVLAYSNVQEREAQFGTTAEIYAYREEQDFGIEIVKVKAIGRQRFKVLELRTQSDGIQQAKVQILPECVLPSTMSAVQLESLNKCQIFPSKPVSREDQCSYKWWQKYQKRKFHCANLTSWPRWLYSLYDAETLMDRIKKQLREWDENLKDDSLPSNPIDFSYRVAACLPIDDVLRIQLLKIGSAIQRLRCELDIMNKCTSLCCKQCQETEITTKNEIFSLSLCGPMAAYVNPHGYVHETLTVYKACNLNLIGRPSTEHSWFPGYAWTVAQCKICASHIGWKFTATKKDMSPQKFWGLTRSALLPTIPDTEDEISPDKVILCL

**Q.** For CN[C@@H](C)C(=O)N[C@H]1CCO[C@H]2CC(C)(C)[C@@H](C(=O)N[C@@H]3CCCc4cc(O)ccc43)N2C1=O, which IC50 [1, 5] is on record?
**A.** > 10 µM

**Q.** What does the source list for CN[C@@H](C)C(=O)N[C@@H](C(=O)N1CCC[C@H]1c1nc(C(=O)c2cccc(OCCOCCOCc3cn(CCCC(=O)N4CCN(CC[C@H](CSc5ccccc5)Nc5ccc(S(=O)(=O)NC(=O)c6ccc(N7CCN(CC8=C(c9ccc(Cl)cc9)CCC(C)(C)C8)CC7)cc6)cc5S(=O)(=O)C(F)(F)F)CC4)nn3)c2)cs1)C1CCCCC1?
**A.** IC50 [1, 5]: 0.157 µM; Remaining BCL-XL protein [2]: 31%

**Q.** For CN[C@@H](C)C(=O)N[C@@H](C(=O)N1CCC[C@H]1c1nc(C(=O)c2cccc(OCCCCC(=O)N3CCN(CC[C@H](CSc4ccccc4)Nc4ccc(S(=O)(=O)NC(=O)c5ccc(N6CCN(CC7=C(c8ccc(Cl)cc8)CCC(C)(C)C7)CC6)cc5)cc4S(=O)(=O)C(F)(F)F)CC3)c2)cs1)C1CCCCC1, which IC50 [1, 5] is on record?
**A.** 1.96 µM

**Q.** And the Remaining BCL-XL protein [2]?
**A.** 80%

**Q.** Which IC50 [1, 5] does the source give for CN[C@@H](C)C(=O)N[C@@H](C(=O)N1CCC[C@H]1c1nc(C(=O)c2cccc(OCCCCCCC(=O)N3CCN(CC[C@H](CSc4ccccc4)Nc4ccc(S(=O)(=O)NC(=O)c5ccc(N6CCN(CC7=C(c8ccc(Cl)cc8)CCC(C)(C)C7)CC6)cc5)cc4S(=O)(=O)C(F)(F)F)CC3)c2)cs1)C1CCCCC1 here?
**A.** > 10 µM

**Q.** And the Remaining BCL-XL protein [2]?
**A.** 108%

**Q.** What does the source list for CN[C@@H](C)C(=O)N[C@@H](C(=O)N1CCC[C@H]1c1nc(C(=O)c2cccc(OCCOCCOCC(=O)N3CCN(CC[C@H](CSc4ccccc4)Nc4ccc(S(=O)(=O)NC(=O)c5ccc(N6CCN(CC7=C(c8ccc(Cl)cc8)CCC(C)(C)C7)CC6)cc5)cc4S(=O)(=O)C(F)(F)F)CC3)c2)cs1)C1CCCCC1?
**A.** IC50 [1, 5]: 0.143 µM; Remaining BCL-XL protein [2]: 60%

**Q.** Which results are given for CN[C@@H](C)C(=O)N[C@@H](C(=O)N1CCC[C@H]1c1nc(C(=O)c2cccc(OCCCCCC(=O)N3CCN(CC[C@H](CSc4ccccc4)Nc4ccc(S(=O)(=O)NC(=O)c5ccc(N6CCN(CC7=C(c8ccc(Cl)cc8)CCC(C)(C)C7)CC6)cc5)cc4S(=O)(=O)C(F)(F)F)CC3)c2)cs1)C1CCCCC1?
**A.** IC50 [1, 5]: > 10 µM; Remaining BCL-XL protein [2]: 104%

**Q.** For CN[C@@H](C)C(=O)N[C@@H](C(=O)N1CCC[C@H]1c1nc(C(=O)c2cccc(OCCOCCOCCOCc3cn(CCCC(=O)N4CCN(CC[C@H](CSc5ccccc5)Nc5ccc(S(=O)(=O)NC(=O)c6ccc(N7CCN(CC8=C(c9ccc(Cl)cc9)CCC(C)(C)C8)CC7)cc6)cc5S(=O)(=O)C(F)(F)F)CC4)nn3)c2)cs1)C1CCCCC1, which IC50 [1, 5] is on record?
**A.** 0.147 µM

**Q.** What about the Remaining BCL-XL protein [2] of the same compound?
**A.** 59%

**Q.** For CN(CCOCCOCCOCCNc1cccc2c1C(=O)N(C1CCC(=O)NC1=O)C2=O)CC[C@H](CSc1ccccc1)Nc1ccc(S(=O)(=O)NC(=O)c2ccc(N3CCN(CC4=C(c5ccc(Cl)cc5)CCC(C)(C)C4)CC3)cc2)cc1S(=O)(=O)C(F)(F)F (stereo partly specified), which IC50 ([1]; myla1929) is on record?
**A.** Active

**Q.** And the Activity (MOLT-4)?
**A.** Active

**Q.** For CN[C@@H](C)C(=O)N[C@@H](C(=O)N1CCC[C@H]1c1nc(C(=O)c2cccc(OCCOCCOCCOCCOCC(=O)N3CCN(CC[C@H](CSc4ccccc4)Nc4ccc(S(=O)(=O)NC(=O)c5ccc(N6CCN(CC7=C(c8ccc(Cl)cc8)CCC(C)(C)C7)CC6)cc5)cc4S(=O)(=O)C(F)(F)F)CC3)c2)cs1)C1CCCCC1, which IC50 [1, 5] is on record?
**A.** 0.075 µM

**Q.** And the Remaining BCL-XL protein [2]?
**A.** 29%

**Q.** Which IC50 [1, 5] does the source give for CC1(C)CCC(c2ccc(Cl)cc2)=C(CN2CCN(c3ccc(C(=O)NS(=O)(=O)c4ccc(N[C@H](CCN5CCOCC5)CSc5ccccc5)c(S(=O)(=O)C(F)(F)F)c4)cc3)CC2)C1 [NAVITOCLAX] here?
**A.** 0.05 µM

**Q.** What about the IC50 (Platelet) of the same compound?
**A.** 0.189 µM

**Q.** And the “Ratio IC50” value [3]?
**A.** 137

**Q.** And the IC50 (WI-38)?
**A.** 8.06 µM

**Q.** For O=C1CCC(N2C(=O)c3cccc(NCCOCCOCc4cn(CCCC(=O)N5CCN(CC#Cc6ccc(OCCCc7sc(N8CCc9cccc(C(=O)Nc%10nc%11ccccc%11s%10)c9C8)nc7C(=O)O)c(F)c6)CC5)nn4)c3C2=O)C(=O)N1 (stereo unspecified), which IC50 ([1]; myla1929) is on record?
**A.** Active

**Q.** What about the Activity [4] of the same compound?
**A.** Active

**Q.** What about the Activity (MOLT-4) of the same compound?
**A.** Active

**Q.** For CN[C@@H](C)C(=O)N[C@@H](C(=O)N1CCC[C@H]1c1nc(C(=O)c2cccc(OCCCC(=O)N3CCN(CC[C@H](CSc4ccccc4)Nc4ccc(S(=O)(=O)NC(=O)c5ccc(N6CCN(CC7=C(c8ccc(Cl)cc8)CCC(C)(C)C7)CC6)cc5)cc4S(=O)(=O)C(F)(F)F)CC3)c2)cs1)C1CCCCC1, which IC50 [1, 5] is on record?
**A.** 0.997 µM

**Q.** What about the Remaining BCL-XL protein [2] of the same compound?
**A.** 55%
